Calls of active or inactive are those of the source.
How the values were obtained:
[1] = tested on: OCI-AML-3; test: Antiproliferative activity against human OCI-AML-3 cells at 100 uM incubated for 48 hrs by WST-1 assay; type: functional, cell-based
Method in brief: (§1)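 Leukemia/lymphoma lines plated in triplicate at 5×10^3 cells/well. Exposed to increasing compound concentrations (maximum 100 μM) for 48 h at 37 °C, 5% CO2. WST-1 reagent then added for 1 h. IC50 obtained by nonlinear regression of dose–response curves.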

[2] = Antiproliferative activity against human IMS-M2 cells at 100 uM incubated for 48 hrs by WST-1 assay; type: functional, cell-based; method in brief: as §1
[3] = tested on: OCI-AML2; test: Antiproliferative activity against human OCI-AML2 cells at 100 uM incubated for 48 hrs by WST-1 assay; type: functional, cell-based; method in brief: as §1
[4] = tested on: MV4-11; test: Antiproliferative activity against human MV4-11 cells at 100 uM incubated for 48 hrs by WST-1 assay; type: functional, cell-based; method in brief: as §1
[5] = tested on: Kasumi 1; test: Antiproliferative activity against human Kasumi 1 cells at 100 uM incubated for 48 hrs by WST-1 assay; type: functional, cell-based; method in brief: as §1
[6] = tested on: U-937; test: Antiproliferative activity against human U-937 cells at 100 uM incubated for 48 hrs by WST-1 assay; type: functional, cell-based; method in brief: as §1
[7] = tested on: KARPAS-299; test: Antiproliferative activity against human KARPAS-299 cells at 100 uM incubated for 48 hrs by WST-1 assay; type: functional, cell-based; method in brief: as §1
[8] = tested on: U-87 MG; test: Antiproliferative activity against human U-87 MG cells incubated for 72 to 120 hrs by MTT assay; type: functional, cell-based; conditions: U-87MG ATCC, time 72-120 hrs
Method in brief: (§2)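 HT-29, U-87MG or MKN-45 in RPMI with 10% FBS and L-glutamine. Seeded in sextuplicate at 1.5×10^3 cells/well; compounds at 10–100 μM added after 24 h and left 72, 96 or 120 h; 0.5% DMSO control. MTT absorbance read; viability as treated/control ×100. Mean ± SD of two independent experiments in triplicate.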

[9] = tested on: MKN-45; test: Antiproliferative activity against human MKN-45 cells at 10 to 100 uM incubated for 72 to 120 hrs by MTT assay; type: functional, cell-based; conditions: dose 10-100 µM, time 72-120 hrs; method in brief: as §2
[10] = tested on: HeLa; test: Antiproliferative activity against human HeLa cells at 10 to 100 uM incubated for 72 to 120 hrs by MTT assay; type: functional, cell-based; conditions: dose 10-100 µM, time 72-120 hrs
Method in brief: (§3)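 HEK293T or HeLa grown in DMEM with 10% FBS, mycoplasma-tested and STR-authenticated. Compounds added 24 h after seeding at 10–100 μM for 72–120 h; 0.5% DMSO as control. Viability by MTT colorimetric assay, expressed as treated/control ×100.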

[11] = tested on: HT-29; test: Antiproliferative activity against human HT-29 cells at 10 to 100 uM incubated for 72 to 120 hrs by MTT assay; type: functional, cell-based; conditions: dose 10-100 µM, time 72-120 hrs; method in brief: as §2
[12] = tested on: HEK-293T; test: Antiproliferative activity against human HEK293T cells at 10 to 100 uM incubated for 72 to 120 hrs by MTT assay; type: functional, cell-based; conditions: dose 10-100 µM, time 72-120 hrs; method in brief: as §3
[13] = tested on: HEK293T; test: Binding affinity to MINA53 in HEK293T cells assessed as substrate trapping using RPL27A as substrate at 100 uM after 18 hrs by immunoprecipitation analysis; type: cell-based; conditions: Homo sapiens
Method in brief: (§4)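 HEK293T transiently expressing HA-MINA53, HA-NO66 or empty vector. Treated with 100 μM compound or 0.5% DMSO for 18 h. Cells lysed 1 h at 4 °C in JIES buffer; anti-HA agarose IP overnight, washed, eluted with HA peptide. Blots probed for RPL27A (MINA53) or RPL8 (NO66).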

[14] = tested on: HeLa; test: Binding affinity to MINA53 in HeLa cells assessed as substrate trapping using RPL27A as substrate at 100 uM after 18 hrs by immunoprecipitation analysis; type: cell-based; conditions: Homo sapiens
[15] = tested on: U-87 MG; test: Binding affinity to MINA53 in U-87MG cells assessed as substrate trapping using RPL27A as substrate at 100 uM after 18 hrs by immunoprecipitation analysis; type: cell-based; conditions: Homo sapiens
[16] = tested on: HEK293T; test: Binding affinity to NO66 in HEK293T cells assessed as substrate trapping using RPL8 as substrate at 100 uM after 18 hrs by immunoprecipitation analysis; type: cell-based; conditions: Homo sapiens; method in brief: as §4
[17] = tested on: U-87 MG; test: Inhibition of KDM5 in human U-87MG cells assessed as increase in H3K4me3 level after 48 hrs by immunofluorescence analysis; type: cell-based
Method in brief: (§5)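 U-87MG on coverslips, treated 24 h after plating with 50 μM compound for 48 h. Reference inhibitors: CPI-455 25 μM (KDM5), IOX-1 100 μM (KDM4), GSK-J4 10 μM (KDM6). PFA-fixed cells immunostained for H3K4me3, H3K9me3 or H3K27me3 with DAPI counterstain. Per-cell nuclear intensity quantified, ≥50 cells per condition; Mann–Whitney test vs DMSO.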

[18] = tested on: U-87 MG; test: Inhibition of KDM4 in human U-87MG cells assessed as increase in H3K9me3 level after 48 hrs by immunofluorescence analysis; type: cell-based; method in brief: as §5
[19] = tested on: U-87 MG; test: Inhibition of KDM6 in human U-87MG cells assessed as increase in H3K27me3 level after 48 hrs by immunofluorescence analysis; type: cell-based; method in brief: as §5
[20] = tested on: U-87 MG; test: Induction of DNA damage in human U-87MG cells assessed as increase in gamma H2AX phosphorylation at ser139 at 20 uM by Western blot analysis; type: functional, cell-based; conditions: U-87MG ATCC
[21] = tested on: U-87 MG; test: Cytotoxicity against human U-87MG cells assessed as doxorubicin sensitization after 24 hrs in presence of doxorubicin by MTT assay; type: functional, cell-based; conditions: U-87MG ATCC
Method in brief: (§6)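 U-87MG in RPMI with 10% FBS. Treated 24 h with doxorubicin alone, test compound alone, or both at a fixed doxorubicin:compound ratio of 1:20. Viability read by MTT absorbance and expressed as treated/control ×100. Mean ± SD of two independent experiments, each in triplicate.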

[22] = tested on: U-87 MG; test: Cytotoxicity against human U-87MG cells assessed as reduction in cell viability after 24 hrs in presence of doxorubicin by MTT assay; type: functional, cell-based; conditions: U-87MG ATCC; method in brief: as §6
[23] = tested on: U-87 MG; test: Synergistic cytotoxicity against human U-87MG cells assessed as reduction in cell viability at 20 uM after 24 hrs in presence of doxorubicin by MTT assay; type: functional, U-87MG ATCC; method in brief: as §6
[24] = tested on: U-87 MG; test: Induction of cell cycle arrest in human U-87MG cells assessed as accumulation of cells at G2/M phase at 10 uM after 24 hrs by propidium iodide staining based flow cytometry analysis; type: functional; conditions: U-87MG ATCC
Method in brief: (§7)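 U-87MG treated 24 h with 10 μM compound, alone or with 0.5 μM doxorubicin. Cell-cycle phases and Sub-G1 fraction scored; three independent experiments.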

[25] = tested on: U-87 MG; test: Induction of apoptosis in human U87-MG cells assessed as increase in sub-G1 cells at 10 uM after 24 hrs by propidium iodide staining based flow cytometry analysis; type: functional, cell-based; conditions: U-87MG ATCC; method in brief: as §7
[26] = tested on: U-87 MG; test: Induction of apoptosis in human U87-MG cells assessed as increase in apoptotic cells at 10 uM after 24 hrs in presence of 0.5 uM doxorubicin by propidium iodide staining based flow cytometry analysis; type: functional, U-87MG ATCC; method in brief: as §7
[27] = tested on: U-87 MG; test: Synergistic cytotoxicity against human U-87MG cells assessed as combinantion index at ED50 after 24 hrs in presence of doxorubicin by MTT assay; type: functional, U-87MG ATCC
Method in brief: (§8)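 Doxorubicin combined with inhibitor at a fixed 1:20 concentration ratio, 24 h exposure, U-87MG viability read by MTT. Combination index calculated with the CI equation and plotted against fractional growth inhibition. CI <0.9 is scored as synergism, 0.9–1.1 as additivity, >1.1 as antagonism. Mean of two independent experiments in triplicate.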

[28] = tested on: U-87 MG; test: Synergistic cytotoxicity against human U-87MG cells assessed as combinantion index at ED75 after 24 hrs in presence of doxorubicin by MTT assay; type: functional, U-87MG ATCC; method in brief: as §8
[29] = tested on: U-87 MG; test: Synergistic cytotoxicity against human U-87MG cells assessed as combinantion index at ED90 after 24 hrs in presence of doxorubicin by MTT assay; type: functional, U-87MG ATCC; method in brief: as §8
[30] = tested on: NB-4; test: Antiproliferative activity against human NB-4 cells at 100 uM incubated for 48 hrs by WST-1 assay; type: functional, cell-based; method in brief: as §1
[31] = tested on: HL-60; test: Antiproliferative activity against human HL-60 cells at 100 uM incubated for 48 hrs by WST-1 assay; type: functional, cell-based; method in brief: as §1
[32] = tested on: U-87 MG; test: Antagonist cytotoxicity against human U-87MG cells assessed as reduction in cell viability at 20 uM after 24 hrs in presence of doxorubicin by MTT assay; type: functional, cell-based; conditions: U-87MG ATCC; method in brief: as §6
[33] = organism: Homo sapiens; test: Inhibition of recombinant human NO66 expressed in Escherichia coli BL21 (DE3) using RPL8 N205PVEHPFGGGNHQHIGKPST224 as substrate at 100 uM preincubated for 15 mins followed by substrate addition and measured after 30 to 60 mins by RapidFire Mass spectrometry assay; conditions: time 45-75 min
Method in brief: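 NO66 (E. coli BL21(DE3)-R3-pRARE2, TEV-cleaved) at 375 nM in 50 mM MES pH 7.0, 150 mM NaCl. Preincubated 15 min with compound. […] Formic-acid quench, RapidFire SPE-MS % hydroxylation.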

[34] = organism: Homo sapiens; test: Inhibition of recombinant human MINA53 expressed in Escherichia coli BL21 (DE3) using RPL27A G31RGNAGGLHHHRINFDKYHP49 as substrate at 100 uM preincubated for 15 mins followed by substrate addition and measured after 30 to 60 mins by RapidFire Mass spectrometry assay; conditions: time 45-75 min

O=C(O)c1cnc(SCCCc2ccccc2)[nH]c1=O
60%: Activity [26]
active: Activity [8] | Activity [9] | Activity [10] | Activity [12] | Activity [13] | Activity [14] | Activity [15] | Activity ([20]; TDE = time-dependent effect) Tde | Activity [21] Dose-Dependent Effect | Activity [22] Dose-Dependent Effect | Activity [24] | Activity [25]
0.13: CI [28]
0.21: CI [27]
inactive: Activity [11] | Activity [16] | inhibition [17] | inhibition [18] | inhibition [19]
0.18: CI [29]
75%: Activity [23]
Not Active: IC50 [1] | IC50 [2] | IC50 [3] | IC50 [4] | IC50 [5] | IC50 [6] | IC50 [7]

O=C(O)c1c[nH]c(=S)[nH]c1=O
active: Activity [32]
inactive: Activity [8] | Activity [9] | Activity [11] | Activity [20] | Activity [24]
Not Active: IC50 [1] | IC50 [2] | IC50 [3] | IC50 [4] | IC50 [5] | IC50 [6] | IC50 [30] | IC50 [31] | IC50 [7]
1: CI [27] | CI [28] | CI [29]

O=C(O)c1cnc(SCCc2ccccc2)[nH]c1=O
Not Active: IC50 [1] | IC50 [2] | IC50 [3] | IC50 [4] | IC50 [5] | IC50 [6] | IC50 [7]
22.1: CI [29]
inactive: Activity [11] | Activity [16] | inhibition [17] | inhibition [18] | inhibition [19]
active: Activity [8] | Activity [9] | Activity [10] | Activity [12] | Activity [13] | Activity [14] | Activity [15] | Activity ([20]; TDE = time-dependent effect) Tde | Activity [21] Dose-Dependent Effect | Activity [22] Dose-Dependent Effect | Activity [24] | Activity [25]
75%: Activity [23]
60%: Activity [26]
0.32: CI [27]
0.63: CI [28]

O=C(O)CCNc1cc(N2CCc3ccccc3CC2)nc(-c2ccccn2)n1
inactive: inhibition [33] | inhibition [34]

COC(=O)c1cnc(SCCCc2ccccc2)[nH]c1=O
active: Activity [8] | Activity [9] | Activity [11]
